Test results from ChEMBL document CHEMBL5344415, “Synthesis and Characterization of Phenylalanine Amides Active against Mycobacterium abscessus and Other Mycobacteria” (J Med Chem, 2023).
In brackets after ≈: the same amount, converted by molar mass. Activity calls are given as the source filed them. The rule behind the calls is not given here.

Columns and labels:
[1] = tested on: Mycobacteroides abscessus; assay: Antibacterial activity against Mycobacterium abscessus ATCC 19977 expressing tomato RFP assessed as bacterial growth inhibition incubated for 3 days in MHII medium by RFP fluorescence based broth microdilution method; assay type: functional; details: ATCC 19977, 72 h, time 3 day
Outline: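 Broth microdilution in MHII broth with 0.05 % Tween 80, against the RFP-expressing strain. Twofold nine-point dilution series. Inoculum 5 x 10⁵ cells/mL from a mid-log preculture. Incubated 3 days at 37 °C. Read-out by RFP fluorescence (ex 544/em 590 nm). Controls were 1 % DMSO and 100 μM amikacin. MIC₉₀ from duplicates, averaged.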

NIH3T3 = assay: (§1) Cytotoxicity against mouse NIH3T3 cells assessed as reduction in cell viability incubated for 72 hrs by SRB assay; assay type: toxicity, cell-based; details: nih3t3
MCF7 = assay: Cytotoxicity against human MCF7 cells assessed as reduction in cell viability incubated for 72 hrs by SRB assay; assay type: toxicity, cell-based
[2] = tested on: Mycolicibacterium smegmatis; assay: Antibacterial activity against Mycobacterium smegmatis mc2 155 expressing tomato RFP assessed as bacterial growth inhibition incubated for 3 days in 7H9 medium by RFP fluorescence based broth microdilution method; assay type: functional; details: mc2 155, 72 h, time 3 day
Outline: (§2)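 Broth microdilution in 7H9 with 10 % ADS and 0.05 % Tween 80. Twofold nine-point dilution series. Inoculum 5 x 10⁵ cells/mL taken from a mid-log preculture. Incubation at 37 °C, 3 days for M. smegmatis and M. abscessus, 5 days for M. intracellulare. Read-out by RFP fluorescence (ex 544/em 590 nm). Controls were 1 % DMSO and 100 μM amikacin. MIC₉₀ from duplicates, averaged.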

A2780 = assay: Cytotoxicity against human A2780 cells assessed as reduction in cell viability incubated for 72 hrs by SRB assay; assay type: toxicity, cell-based
HT-29 = assay: Cytotoxicity against human HT-29 cells assessed as reduction in cell viability incubated for 72 hrs by SRB assay; assay type: toxicity, cell-based
[3] = tested on: Mycobacteroides abscessus; assay: Antibacterial activity against Mycobacterium abscessus ATCC 19977 expressing tomato RFP infected in human THP-1 cells assessed as bacterial growth inhibition incubated for 4 days in RPMI medium by RFP fluorescence based assay; assay type: functional; details: ATCC 19977, 96 h, time 4 day
Outline: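 RFP M. abscessus washed, moved into RPMI, filtered through 5 µm and opsonised with 10 % human serum for 30 min. THP-1 cells infected at MOI 5:1 with PMA 40 ng/mL for 4 h at 37 °C, then washed. Infected cells (1x10⁵/well) given a ten-point twofold series. Incubated 4 days at 37 °C, 5 % CO₂. Cells PFA-fixed and DAPI-stained. RFP quantified by imaging. Controls were DMSO and 1.5 µM bedaquiline. Duplicate.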

[4] = tested on: Mycobacterium intracellulare; assay: Antibacterial activity against Mycobacterium intracellulare ATCC 35761 expressing tomato RFP assessed as bacterial growth inhibition incubated for 5 days in 7H9 medium by RFP fluorescence based broth microdilution method; assay type: functional; details: ATCC 35761, 120 h, time 5 day; outline: as §2
[5] = tested on: Mycobacterium tuberculosis; assay: Antibacterial activity against Mycobacterium tuberculosis H37Rv ATCC 27294 assessed as bacterial growth inhibition incubated for 7 days in 7H9 medium by optical density based microplate reader analysis; assay type: functional; details: H37Rv ATCC 27294, 168 h, time 7 day
Outline: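 Compounds serially diluted in flat-bottom 96-well plates. Mid-log culture mixed in to a final OD₆₀₀ of 0.05. Sealed plates incubated in humidified boxes at 37 °C for 7 days with shaking at 80 rpm. Turbidity read at 600 nm. MIC₉₀ taken from dose–response curves. Two biological replicates, averaged.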

[6] = Kinetic solubility of compound in PBS at 0.78 to 500 uM measured immediately by nephelometric method; assay type: physicochemical; details: buffer, dose 0.78-500 µM
Outline: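 DMSO stocks prediluted in DMSO, then diluted 1:50 into PBS (2 % DMSO final) and read immediately by nephelometry at 0.78–500 μM; blank-corrected data fitted by segmental regression; quadruplicates from one stock.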

[7] = tested on: Mycobacteroides abscessus; assay: Antibacterial activity against Mycobacterium abscessus Bamboo harboring inactive clarithromycin-sensitive erm41 C28 sequevar assessed as bacterial growth inhibition incubated for 3 days in 7H9 medium by optical density based method; assay type: functional; details: 72 h, time 3 day
HEK293 = assay: Cytotoxicity against HEK293 cells assessed as reduction in cell viability incubated for 72 hrs by SRB assay; assay type: toxicity, cell-based, Homo sapiens
HeLa = assay: Cytotoxicity against human HeLa cells assessed as reduction in cell viability incubated for 72 hrs by SRB assay; assay type: toxicity, cell-based
[8] = tested on: Mycobacteroides abscessus; assay: Antibacterial activity against Mycobacterium abscessus ATCC 19977 expressing tomato RFP assessed as bacterial growth inhibition incubated for 3 days in 7H9 medium by RFP fluorescence based broth microdilution method; assay type: functional; details: ATCC 19977, 72 h, time 3 day; outline: as §2
A-375 = assay: Cytotoxicity against human A-375 cells assessed as reduction in cell viability incubated for 72 hrs by SRB assay; assay type: toxicity, cell-based
[9] = as §1; assay type: toxicity, cell-based; details: mouse, NIH3T3 cells
[10] = tested on: Mycobacteroides abscessus; assay: Bactericidal activity against Mycobacterium abscessus ATCC 19977 assessed as reduction in viable bacteria incubated for 4 days by microplate dilution assay; assay type: functional; details: time 4 day
[11] = tested on: Mycobacteroides abscessus; assay: Antibacterial activity against Mycobacterium abscessus; assay type: functional
[12] = tested on: Mycobacterium tuberculosis; assay: Antibacterial activity against Mycobacterium tuberculosis; assay type: functional
[13] = Stability in human plasma at 1 uM measured over 120 mins by HPLC-MS/MS analysis; assay type: ADME, cell-free; details: 2 h
[14] = Metabolic stability in pooled human liver microsomes assessed as half life at 2 uM measured over 40 mins in presence of NADPH-cofactor system by HPLC-MS/MS analysis; assay type: ADME, Microsome
Outline: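 Pooled mixed-gender human liver microsomes at 0.42 mg protein/mL in 100 mM phosphate pH 7.4 with MgCl₂ and an NADPH-regenerating system. Test compound 2 μM, 1.6 % solvent, at 37 °C. Five time points over 40 min, stopped with acetonitrile, analysed by HPLC-MS/MS. t1/2 from the slope of ln(AUC) versus time. Controls lacked NADPH. Duplicates.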

[15] = tested on: Mycobacteroides abscessus; assay: Antibacterial activity against MMV688845-resistant Mycobacterium abscessus Bamboo 845R-2.1 harboring rpoB/beta subunit P473L mutation assessed as bacterial growth inhibition incubated for 3 days by optical density based analysis; assay type: functional; details: Bamboo 845R-2.1, 72 h, time 3 day
Outline: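 Tenfold-point twofold dilution series in 7H9, final DMSO 1 %. Final ranges typically 50–0.098 or 6.25–0.012 μM. Mid-log culture added to an initial OD₆₀₀ of 0.05 (5*10⁶ CFU/mL). Incubated 3 days at 37 °C with shaking at 110 rpm. Growth taken as OD₆₀₀ on day 3 minus day 0, as % of drug-free wells. MIC₉₀ read visually from the curves. Clarithromycin as control. Two biological replicates, averaged.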

[16] = tested on: Mycobacteroides abscessus; assay: Bactericidal activity against Mycobacterium abscessus ATCC 19977 assessed as reduction in viable bacteria at 6.25 to 12.5 uM incubated for 4 days by microplate dilution assay; assay type: functional, organism-based; details: dose 6.25-12.5 µM, time 4.0 day
[17] = Stability in mouse plasma at 1 uM measured over 120 mins by HPLC-MS/MS analysis; assay type: ADME, cell-free; details: 2 h
[18] = tested on: Mycobacteroides abscessus; assay: Bactericidal activity against Mycobacterium abscessus ATCC 19977 assessed as reduction in viable bacteria at 6.25 uM incubated for 4 days by microplate dilution assay relative to control; assay type: functional; details: time 4 day
[19] = tested on: Mycobacteroides abscessus; assay: Bactericidal activity against Mycobacterium abscessus ATCC 19977 assessed as reduction in viable bacteria at 3.13 uM incubated for 4 days by microplate dilution assay relative to control; assay type: functional; details: time 4 day
Outline: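 After 4 days in the microplate dilution assay, 10 µl samples (undiluted or 1:100) were plated on 7H10 with glycerol, ADS and 400 µg/mL hygromycin. Colonies counted after 4 days at 37 °C. Done in triplicate. CFU/mL compared with the inoculum counted before incubation.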

| SMILES | MIC90 [1] [µM] | EC50 (NIH3T3) [µM] | EC50 (MCF7) [µM] | MIC90 [2] [µM] | EC50 (A2780) [µM] | EC50 (HT-29) [µM] | MIC50 [3] [µM] | MIC90 [3] [µM] | MIC90 [4] [µM] | MIC90 [5] [µM] | Kinetic_solubility [6] [µM] | MIC50 [7] [µM] | MIC90 [7] [µM] | EC50 (HEK293) [µM] | EC50 (HeLa) [µM] | MIC90 [8] [µM] | EC50 (A-375) [µM] | EC50 at 72 h [9] [µM] | MIC90 [15] [µM] | further results |
| --- | --- | --- | --- | --- | --- | --- | --- | --- | --- | --- | --- | --- | --- | --- | --- | --- | --- | --- | --- | --- |
| O=C(N[C@H](Cc1ccccc1)C(=O)Nc1cc(F)ccc1N1CCS(=O)(=O)CC1)c1ccccc1F | 3.13 (≈ 1.61 µg/mL) | 24.2 | 25.9 | 1.56 (≈ 0.801 µg/mL) | 23.2 | > 30 | 0.39 (≈ 0.2 µg/mL) | 3.13 (≈ 1.61 µg/mL) | 0.1 (≈ 0.0514 µg/mL) | 0.78 (≈ 0.401 µg/mL) | 32 | 0.4 (≈ 0.205 µg/mL) | 4.5 (≈ 2.31 µg/mL) | > 30 | > 30 | 3.13 (≈ 1.61 µg/mL) | > 30 | – | – | – |
| O=C(N[C@H](Cc1ccccc1)C(=O)Nc1ccccc1N1CCOCC1)c1cccs1 | 12.5 (≈ 5.44 µg/mL) | – | > 30 | 0.78 (≈ 0.34 µg/mL) | > 30 | > 30 | 1.56 (≈ 0.679 µg/mL) | 12.5 (≈ 5.44 µg/mL) | 0.78 (≈ 0.34 µg/mL) | 0.78 (≈ 0.34 µg/mL) | 82 | 1.7 (≈ 0.74 µg/mL) | 4.4 (≈ 1.92 µg/mL) | – | > 30 | 6.25 (≈ 2.72 µg/mL) | > 30 | > 30 | > 100 | MBC99 [10]: 50 µM (≈ 21.8 µg/mL); MIC90 [11]: 7 µM (≈ 3.05 µg/mL); MIC90 [12]: 1.2 µM (≈ 0.523 µg/mL); Stability [13]: Stable; t1/2 [14]: 1.7 min; Activity [16]: inactive; Stability [17]: Unstable |
| O=C(N[C@H](Cc1ccccc1)C(=O)Nc1cc(F)ccc1N1CCSCC1)c1ccccc1F | 25 (≈ 12 µg/mL) | 28.5 | > 30 | 6.25 (≈ 3.01 µg/mL) | 28.3 | > 30 | 3.13 (≈ 1.51 µg/mL) | 100 (≈ 48.2 µg/mL) | 0.78 (≈ 0.376 µg/mL) | 1.56 (≈ 0.751 µg/mL) | 31 | 1.15 (≈ 0.554 µg/mL) | 12 (≈ 5.78 µg/mL) | – | 28.3 | 25 (≈ 12 µg/mL) | 29.4 | – | – | – |
| O=C(N[C@H](Cc1cccs1)C(=O)Nc1ccccc1N1CCOCC1)c1cccs1 | 12.5 (≈ 5.52 µg/mL) | 29 | > 30 | 1.56 (≈ 0.689 µg/mL) | 29.5 | 29.8 | 12.5 (≈ 5.52 µg/mL) | > 100 | 1.56 (≈ 0.689 µg/mL) | 6.25 (≈ 2.76 µg/mL) | 41 | 2.4 (≈ 1.06 µg/mL) | 9 (≈ 3.97 µg/mL) | – | > 30 | 12.5 (≈ 5.52 µg/mL) | > 30 | – | – | – |
| O=C(N[C@H](Cc1ccccc1)C(=O)Nc1cc(F)ccc1N1CCS(=O)(=O)CC1)c1cccs1 | 3.13 (≈ 1.57 µg/mL) | 26.9 | 23.2 | 1.56 (≈ 0.783 µg/mL) | 24 | > 30 | 0.39 (≈ 0.196 µg/mL) | 3.13 (≈ 1.57 µg/mL) | 0.2 (≈ 0.1 µg/mL) | 0.78 (≈ 0.391 µg/mL) | 70 | 0.43 (≈ 0.216 µg/mL) | 6.5 (≈ 3.26 µg/mL) | > 30 | > 30 | 6.25 (≈ 3.14 µg/mL) | > 30 | – | – | – |
| O=C(N[C@H](Cc1ccccc1)C(=O)Nc1ccccc1N1CCS(=O)(=O)CC1)c1ccccc1F | 1.56 (≈ 0.773 µg/mL) | – | > 30 | 0.78 (≈ 0.387 µg/mL) | > 30 | > 30 | 0.39 (≈ 0.193 µg/mL) | 6.25 (≈ 3.1 µg/mL) | 0.05 (≈ 0.0248 µg/mL) | 0.2 (≈ 0.0991 µg/mL) | 64 | 0.23 (≈ 0.114 µg/mL) | 4.3 (≈ 2.13 µg/mL) | – | > 30 | 0.78 (≈ 0.387 µg/mL) | > 30 | > 30 | 42 (≈ 20.8 µg/mL) | Stability [13]: Stable; Activity [18]: 99%; t1/2 [14]: 1.5 min; Stability [17]: Stable; Activity [19]: 95% |
| O=C(N[C@H](Cc1ccccc1)C(=O)Nc1ccccc1N1CC[S+]([O-])CC1)c1cccs1 | 6.25 (≈ 2.92 µg/mL) | – | > 30 | 1.56 (≈ 0.729 µg/mL) | > 30 | > 30 | 3.13 (≈ 1.46 µg/mL) | 25 (≈ 11.7 µg/mL) | 0.1 (≈ 0.0468 µg/mL) | 0.4 (≈ 0.187 µg/mL) | 271 | 0.33 (≈ 0.154 µg/mL) | 2 (≈ 0.935 µg/mL) | > 30 | > 30 | 3.13 (≈ 1.46 µg/mL) | > 30 | > 30 | > 100 | Activity [18]: 99%; Activity [19]: 58% |
